Two molecules from ChEMBL document CHEMBL4145453, “Synthesis, physicochemical properties, and biological activity of bile acids 3-glucuronides: Novel insights into bile acid signalling and detoxification” (Eur J Med Chem, 2018) can be followed below.

≈ marks a conversion by molar mass, not a printed value.

One data set has as its target T1, Bile acid receptor (Homo sapiens, UniProt Q96RI1).
T1 sequence (Q96RI1 whole entry): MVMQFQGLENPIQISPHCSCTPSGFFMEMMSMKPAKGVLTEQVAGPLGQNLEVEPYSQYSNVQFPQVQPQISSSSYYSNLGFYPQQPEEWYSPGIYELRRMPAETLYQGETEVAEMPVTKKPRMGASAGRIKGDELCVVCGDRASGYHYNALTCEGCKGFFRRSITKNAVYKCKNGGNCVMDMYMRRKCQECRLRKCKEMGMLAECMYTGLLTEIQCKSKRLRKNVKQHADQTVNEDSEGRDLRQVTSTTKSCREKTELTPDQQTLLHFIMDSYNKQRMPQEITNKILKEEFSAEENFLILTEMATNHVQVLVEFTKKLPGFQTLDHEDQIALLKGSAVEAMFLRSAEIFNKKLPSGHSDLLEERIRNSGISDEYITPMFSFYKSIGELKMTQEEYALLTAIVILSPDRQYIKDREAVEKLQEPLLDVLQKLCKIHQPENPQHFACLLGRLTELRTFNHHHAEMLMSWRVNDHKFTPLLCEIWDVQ
Briefly: Agonist activity at GST-tagged FXR-LBD (unknown origin) assessed as biotin-labeled SRC-1 recruitment after 30 mins by Alpha Screen assay.

Data set [1] has as its target T2, Bile acid receptor (Homo sapiens) (UniProt Q96RI1).
T2 sequence (whole entry): T1 sequence (Q96RI1 whole entry)
Briefly: Agonist activity at GST-tagged FXR-LBD (unknown origin) assessed as biotin-labeled SRC-1 recruitment after 30 mins by Alpha Screen assay relative to CDCA. Summed up:
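GST-FXR-LBD (10 nM) with biotinylated SRC-1 peptide (30 nM), anti-GST acceptor and streptavidin donor beads; buffer 50 mM Tris pH 7.4, 50 mM KCl, 0.1% BSA, 1 mM DTT. Compound in DMSO, 30 min r.t., then beads 4 h dark r.t.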

A short description of data set [2]: Solubility of the compound in pH 7.4 PBS buffer at 300 uM after 24 hrs by HPLC-ESI-MS analysis. Type of data set: physicochemical. Summed up: (§1)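 Dried 1 mM stock (300 µL) was redissolved in 1 mL PBS pH 7.4 or acid solution pH 1.0 (nominal about 300 µM). Stirred 24 h at r.t., centrifuged, diluted 1:100 or 1:10, then quantified by HPLC-ESI-MS/MS in MRM mode against a 6-point calibration (0.01–10 µM).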

A short description of data set [3]: Solubility of the compound in pH 1 HCl solution at 300 uM after 24 hrs by HPLC-ESI-MS analysis. Type of data set: physicochemical. The gist of the method:
as §1

Data set [4] can be described thus: Octanol-HCl distribution coefficient, log P of the compound at pH 1 at 1 uM after 24 hrs by shake flask method. Type of data set: physicochemical. The gist of the method:
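Shake-flask method, 1 µM bile acid in mutually pre-saturated 1-octanol/DPBS pH 7.4 or 1-octanol/HCl pH 1.0 (50:50). Equilibrated 24 h with stirring at r.t., then centrifuged. Aqueous-phase concentration before and after partition measured by HPLC-ESI-MS/MS.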

The target in another data set is albumin (Bos taurus, UniProt P02769). The data set can be described thus: Binding affinity to bovine serum albumin at 10 uM after 24 hrs by equilibrium dialysis method. Type of data set: ADME. The note with it: cattle, read-out: PB (converted).
Sequence of albumin (P02769 whole entry): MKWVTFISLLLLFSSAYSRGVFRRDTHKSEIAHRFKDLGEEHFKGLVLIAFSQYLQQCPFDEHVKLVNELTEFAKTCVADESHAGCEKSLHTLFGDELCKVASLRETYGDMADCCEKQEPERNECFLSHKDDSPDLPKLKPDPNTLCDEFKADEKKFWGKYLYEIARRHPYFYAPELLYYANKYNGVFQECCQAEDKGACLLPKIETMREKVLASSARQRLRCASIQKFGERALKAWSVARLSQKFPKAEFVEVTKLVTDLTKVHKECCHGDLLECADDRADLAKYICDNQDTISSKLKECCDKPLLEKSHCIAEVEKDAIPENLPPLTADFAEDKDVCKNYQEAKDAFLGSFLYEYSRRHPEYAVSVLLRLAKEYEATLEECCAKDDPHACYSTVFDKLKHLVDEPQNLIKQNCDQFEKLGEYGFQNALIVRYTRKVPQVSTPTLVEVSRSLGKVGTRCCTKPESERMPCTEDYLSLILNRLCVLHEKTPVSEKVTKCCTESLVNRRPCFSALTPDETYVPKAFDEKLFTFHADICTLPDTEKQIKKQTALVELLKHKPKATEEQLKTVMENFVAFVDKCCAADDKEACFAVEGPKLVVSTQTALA

For the molecule `C[C@H](CCC(=O)O)[C@H]1CC[C@H]2[C@@H]3CC[C@@H]4C[C@H](O)CC[C@]4(C)[C@H]3C[C@H](O)[C@]12C` [DEOXYCHOLIC ACID], the EC50 at Bile acid receptor was found to be 45 µM. Further, the Efficacy in data set [1] came to 7%.
For `C[C@H](CCC(=O)O)[C@H]1CC[C@H]2[C@@H]3[C@H](O)C[C@@H]4C[C@H](O)CC[C@]4(C)[C@H]3CC[C@]12C` [CHENODIOL], the solubility at 24 h, 300 µM in data set [2] came out at 282 µM (≈ 111 µg/mL); in data set [3], 33 µM (≈ 13 µg/mL). For the same molecule, the logD at 24 h, 1 µM in data set [4] came out at 2.5. In addition, at albumin, the fraction unbound at 24 h, 10 µM was 0.015.
